UPR XBP1 act: adaptive UPR (XBP1) activation; CHO-XBP1 luciferase reporter, IRE1-XBP1 UPR activation, luminescence; percent of tunicamycin response, DMSO as zero; AID 463104; 0.33% of 330,000 active; activation, % at 20 µM;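 active = versus positive control, 20 µM dose yields 30% or more activation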;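 also: 100% = tunicamycin at 10 µg/mL and 0% = DMSO only wells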
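Signal: luciferase luminescence; Assay system: CHO-XBP1 luciferase reporter cells; Amount: one thousand reporter cells per well; Dosing: 20 µM single concentration, DMSO 1%; Benchmarks: high control tunicamycin 10 µg/mL final, low control DMSO vehicle only; Schedule: 6 h compound exposure at 37 °C, 5% CO2; Evaluation: percent activation relative to tunicamycin reference.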
A1 inh: inhibitors of the anti-apoptotic protein A1, read as caspase activation; MEF A1-2A-BIM cells, Caspase-Glo 3/7 luminescence, 3 h; percent of clofoctol response, vehicle zero; caspase activation, % (test concentration not listed); 0.066% of 330,000 active;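 active = over half of replicate activation scores above 10%, or exactly half above 10 with the replicate mean above 10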
CHOP UPR activ: activators of apoptotic arm of unfolded protein response (CHOP) | CHO-CHOP luciferase reporter, UPR activation, luminescence; percent of tunicamycin response over DMSO baseline | activation, % at 10 µM | 0.34% of 330,000 active | AID 449763;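 active = at 10 µM dose, activation of 40% or more, normalized to positive control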;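 also: 100% = tunicamycin at 10 µg/mL and 0% = DMSO alone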
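Evaluation: % reporter activation, DMSO baseline versus tunicamycin full activation; System: CHO-CHOP luciferase reporter cell line; Input: 500 cells/well; Incubation: 6 h compound treatment, 37 °C; Measured by: Steady-Glo luciferase luminescence; Dosing: one dose, 10 µM in 0.5% DMSO; Buffer or medium: F12 medium, 10% FBS; Benchmarks: positive tunicamycin 10 µg/mL, negative DMSO alone.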
CHOP inh: CHOP inhibition in unfolded protein response; CHO-K1 CHOP-promoter luciferase, tunicamycin-induced, 15-18 h; inhibition, % at 10 µM; 3.8% of 220,000 active;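 active = compounds that reduced the stress-induced luciferase reporter signal by more than about 70% of percent inhibition, limit read from the data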;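 also: 0% = tunicamycin plus vehicle and 100% = wells without tunicamycin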
* hit, by the source's call. Many of the other results were omitted from the sample, so hits are more common in it than they were.

Screening O=C(N/N=C/c1cccc(O)c1)NC1CCCCC1 returned UPR XBP1 act -0.1, A1 inh 0.3, CHOP UPR activ 4.2 and CHOP inh -1.1.
`COC(=O)c1cc(Br)c(=O)n(-c2cc(C)on2)c1` gave UPR XBP1 act 1.0, A1 inh 0.1, CHOP UPR activ -0.5 and CHOP inh 1.3.
Screening COc1cc(C)ccc1OCCOCCOc1c(C)cc(C)cc1Br returned UPR XBP1 act -1.4, A1 inh -0.5, CHOP UPR activ -0.8 and CHOP inh 83.5*.
Nc1nc(NCc2ccco2)nc(Nc2ccccc2)c1[N+](=O)[O-] was read as UPR XBP1 act 2.3, A1 inh 0.0, CHOP UPR activ -1.6 and CHOP inh 20.2.
`O=C(COc1cccc(Cl)c1)N/N=C\c1cc2ccccc2nc1Cl` gave UPR XBP1 act 3.8, A1 inh 0.0, CHOP UPR activ 1.0 and CHOP inh 77.6*.
For COCC(C)NC(=O)C1c2ccccc2Oc2ccccc21 (configuration not stated) the results were UPR XBP1 act -1.5, A1 inh 0.8 and CHOP UPR activ 0.5.
O=[N+]([O-])c1ccc(NC(=S)N2CCN(c3ccc(F)cc3)CC2)cc1 was read as UPR XBP1 act -2.2, A1 inh 0.1, CHOP UPR activ -2.8 and CHOP inh 84.5*.
For COc1cc2c(cc1OC)C1(CCCC1)C(N)=C2C#N the results were UPR XBP1 act -0.1, A1 inh -0.7, CHOP UPR activ -3.7 and CHOP inh 70.0*.
Screening CCOC(=O)c1sc2nc(NC(=O)C3CCCCC3)sc2c1C returned UPR XBP1 act -0.6, A1 inh 0.9, CHOP UPR activ 3.9 and CHOP inh 41.5.
`Cn1c(/C=N/NC(=O)c2ccccc2Br)nc2ccccc21` gave UPR XBP1 act -2.8, A1 inh 1.7, CHOP UPR activ -2.5 and CHOP inh 83.9*.
S=C(c1c[nH]c2ccccc12)N1CCOCC1 was read as UPR XBP1 act 1.4, A1 inh 0.7, CHOP UPR activ 0.0 and CHOP inh 12.6.
Screening O=C(Cc1csc(Nc2nc(=S)[nH]c3ccccc23)n1)NCc1cccc(Cl)c1 returned UPR XBP1 act 16.1, A1 inh 0.0, CHOP UPR activ -0.4 and CHOP inh 80.3*.
O=C(/C=C/c1ccccc1)C1C(=O)c2ccccc2C1=O was read as UPR XBP1 act -1.5, A1 inh -5.6, CHOP UPR activ 1.4 and CHOP inh 15.9.
`Cc1cccc(C)c1NC(=O)CSc1nc2ccccc2c(=O)[nH]1` gave UPR XBP1 act -1.9, A1 inh 0.3, CHOP UPR activ 4.4 and CHOP inh 70.8*.
`CC1=NOC(=O)/C1=C\c1ccc(-c2ccc(Br)cc2)o1` gave CHOP inh -1.5.
`COc1ccc2nc3ccccc3nc2c1NC(=O)c1ccc(Br)cc1` gave UPR XBP1 act 1.2, A1 inh -0.2, CHOP UPR activ 0.2 and CHOP inh 78.8*.
`CC(=O)c1c(C)cc(C)c(CSc2ccccn2)c1C` gave UPR XBP1 act -3.0, A1 inh 1.5 and CHOP UPR activ 2.4.
Screening Cc1ccc(C(C)C)c(OCCNCc2ccccc2)c1 returned UPR XBP1 act -0.1, A1 inh 0.6 and CHOP UPR activ -0.7.
For O=C(Nc1ccccc1)c1nn(-c2ccccc2)c(=O)cc1C(F)(F)F the results were UPR XBP1 act 0.5, A1 inh 1.6, CHOP UPR activ -1.4 and CHOP inh 73.0*.
`Cc1nn(C(=O)c2ccco2)c(C)c1Sc1ccc(Cl)cc1` gave UPR XBP1 act -2.0, A1 inh 1.0, CHOP UPR activ 3.6 and CHOP inh 72.7*.
`Cc1ccc(N(CC(O)Cn2c3ccccc3c3ccccc32)S(C)(=O)=O)c(C)c1` (configuration not stated) gave UPR XBP1 act -3.7, CHOP UPR activ -1.7 and CHOP inh 85.2*.
CCC1C/C(=C\c2cccnc2)C(=O)/C(=C/c2cccnc2)C1 (configuration not stated) was read as CHOP inh 105.6*.
Screening O=C(CCc1nc(-c2ccc(Cl)cc2)no1)OCc1ccc(Br)cc1 returned UPR XBP1 act 1.5, A1 inh 0.6 and CHOP UPR activ 0.4.
`O=C(/C(N=Nc1cccc([N+](=O)[O-])c1)=C(/O)c1ccc(Br)cc1)C(F)(F)F` gave UPR XBP1 act 10.2, A1 inh -0.3, CHOP UPR activ 18.9 and CHOP inh 70.1*.

Compound activity deposited in PubChem BioAssay by several laboratories.
